Where a chain is given by its changes, count along the chain named. Where “and” joins values, the source holds several entries; their conditions need not be identical. Equal values may be shown once. Read-outs that look alike come from different tables or passages of the source.
Key:
PKCδC1B Y238G = details: PKCδC1B mutant homologous to Y239A; ref Supplementary Table S1; cited from earlier work
PKCθC1B Y239A = target: T1, PKCθC1B Y239A (Mus musculus, UniProt Q02111, Y239A); assay: [3H]PDBu binding assay
T1 sequence (Q02111 232-281 Y239A): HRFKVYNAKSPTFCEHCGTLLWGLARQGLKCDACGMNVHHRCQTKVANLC
Summary of the method: (§1)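 GST-cleaved mouse PKCθ C1B (residues 232–281), E. coli-expressed, affinity/gel-filtration purified. PEG-precipitation [3H]PDBu binding; Kd from saturable plus linear non-specific fit. Ki: [3H]PDBu at 2–5-fold each construct's Kd, DOG or SAG 1–100000 nM, dried from chloroform with phospholipid, sonicated. PS dependence: total phospholipid 100 μg/ml, PS 0–100%, remainder PC, relative to 100% PS. Means ± S.E.M., three independent experiments.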

PKCδC1B L255D = details: in the presence or absence of PS; cited from earlier work
PKCδC1B L250D = details: in the presence or absence of PS; cited from earlier work
PKCδC1B L250R = details: cited from earlier work
PKCθC1B W253G = target: T2, PKCθC1B W253G (Mus musculus, UniProt Q02111, W253G); assay: [3H]PDBu binding assay
T2 sequence (Q02111 232-281 W253G): T1 sequence (Q02111 232-281 Y239A) with A8Y, W22G

PKCδC1B = details: cited from earlier work
PKCθC1B T243A = target: T3, PKCθC1B T243A (Mus musculus, UniProt Q02111, T243A); assay: [3H]PDBu binding assay
T3 sequence (Q02111 232-281 T243A): T1 sequence (Q02111 232-281 Y239A) with A8Y, T12A
Summary of the method: as §1

PKCδC1B W252K = details: cited from earlier work
PKCθC1B wild-type = target: T4, PKCθC1B wild-type (Mus musculus, UniProt Q02111); assay: [3H]PDBu binding assay
T4 sequence (Q02111 232-281): T1 sequence (Q02111 232-281 Y239A) with A8Y
Summary of the method: as §1

PKCδC1B L255K = details: cited from earlier work
PKCδC1B L250K = details: cited from earlier work
PKCθC1B L255G = target: T5, PKCθC1B L255G (Mus musculus, UniProt Q02111, L255G); assay: [3H]PDBu binding assay
T5 sequence (Q02111 232-281 L255G): T1 sequence (Q02111 232-281 Y239A) with A8Y, L24G
Summary of the method: as §1

PKCδC1B L254G = details: PKCδC1B mutant homologous to L255G; ref Supplementary Table S1; cited from earlier work
PKCθC1B Q258G = target: T6, PKCθC1B Q258G (Mus musculus, UniProt Q02111, Q258G); assay: [3H]PDBu binding assay
T6 sequence (Q02111 232-281 Q258G): T1 sequence (Q02111 232-281 Y239A) with A8Y, Q27G
Summary of the method: as §1

PKCδC1B W252G = details: PKCδC1B mutant homologous to W253G; ref Supplementary Table S1; cited from earlier work

## CCCC(=O)O[C@@H]1[C@@H](C)[C@@]2(O)[C@@H](C=C(CO)C[C@]3(O)C(=O)C(C)=C[C@@H]23)[C@@H]2C(C)(C)[C@]12OC(=O)CCC [PDBu, phorbol 12,13-dibutyrate]
PKCδC1B Y238G
  reduction in the binding affinity compared with the wild-type: 60 fold
PKCθC1B Y239A; PS/PC mixture, total phospholipid 100 μg/ml, Y239A
  PDBu binding at 50% PS relative to the level at 100% PS: 130.7%
PKCθC1B Y239A; PS/PC mixtures, Y239A, decrease at 100% PS
  PS percentage giving maximal [3H]PDBu binding: 50–75%
PKCθC1B Y239A; Y239A vs wild-type PKCθC1B (Kd for PDBu, Ki for DOG/SAG)
  reduction in binding affinity compared with the wild-type: 8.51 fold and 9 fold
PKCθC1B Y239A; read-out: PDBu Kd, PKCθ C1B Y239A, mean ± S.E.M.
  Kd: 3.32 ± 0.34 nM
PKCδC1B L255D
  effect of mutation on strong binding of PDBu: completely abolished
PKCδC1B L250D
  effect of mutation on strong binding of PDBu: completely abolished
PKCδC1B L250R; in the absence of lipid
  reduction in PDBu binding: 6.6 fold
PKCδC1B L250R; in the presence of lipid
  reduction in PDBu binding: 340 fold
PKCθC1B W253G; PS/PC mixture, total phospholipid 100 μg/ml, W253G
  PDBu binding at 50% PS relative to the level at 100% PS: 59.3%
PKCθC1B W253G; W253G vs wild-type PKCθC1B (Kd for PDBu, Ki for DOG/SAG)
  reduction in binding affinity compared with the wild-type: 7.56 fold and 8 fold
PKCθC1B W253G; read-out: PDBu Kd, PKCθ C1B W253G, mean ± S.E.M.
  Kd: 2.95 ± 0.19 nM
PKCδC1B
  activity at 50% PS: approximately 100%
PKCθC1B T243A; PS/PC mixture, total phospholipid 100 μg/ml, T243A
  PDBu binding at 50% PS relative to the level at 100% PS: 98.2%
PKCθC1B T243A; T243A vs wild-type PKCθC1B (Kd for PDBu, Ki for DOG/SAG)
  reduction in binding affinity compared with the wild-type: 1.64 fold
PKCθC1B T243A; read-out: PDBu Kd, PKCθ C1B T243A, mean ± S.E.M.
  Kd: 0.64 ± 0.06 nM
PKCδC1B W252K; 50% PS
  activity at 50% PS as percent of the maximum activity: approximately 55%
PKCδC1B W252K; in the absence of the PS
  binding affinity compared with the wild-type: remained almost the same
PKCδC1B W252K; in the presence of PS
  effect on PDBu binding compared with the wild-type: 3 fold
PKCθC1B wild-type; 5% PS in PS/PC, relative to binding at 100% PS
  [3H]PDBu binding at 5% PS: Approximately 30%
PKCθC1B wild-type; 100% PC (0% PS)
  [3H]PDBu binding in 100% PC: essentially no binding
PKCθC1B wild-type; PS/PC mixture, total phospholipid 100 μg/ml, PKCθC1B
  PDBu binding at 50% PS relative to the level at 100% PS: 90.5%
PKCθC1B wild-type; read-out: PDBu Kd, PKCθ C1B WT, mean ± S.E.M. of triplicate independent experiments
  Kd: 0.39 ± 0.2 nM
PKCδC1B L255K; in the absence of lipid
  reduction in PDBu binding: 2.9 fold
PKCδC1B L255K; in the presence of lipid
  reduction in PDBu binding: 250 fold
PKCδC1B L250K; in the absence of the PS
  binding affinity compared with the wild-type: remained almost the same
PKCδC1B L250K; in the presence of PS
  effect on PDBu binding compared with the wild-type: 3 fold
PKCθC1B L255G; L255G vs wild-type PKCθC1B (Kd for PDBu, Ki for DOG/SAG)
  reduction in binding affinity compared with the wild-type: 11.4 fold and 11 fold
PKCθC1B L255G; PS/PC mixture, total phospholipid 100 μg/ml, L255G
  PDBu binding at 50% PS relative to the level at 100% PS: 92.8%
PKCθC1B L255G; PS/PC mixtures, L255G, decrease at 100% PS
  PS percentage giving maximal [3H]PDBu binding: 50–75%
PKCθC1B L255G; read-out: PDBu Kd, PKCθ C1B L255G, mean ± S.E.M.
  Kd: 4.44 ± 0.56 nM
PKCδC1B L254G
  reduction in affinity for PDBu compared with the wild-type: > 1000 fold
PKCθC1B Q258G; PS/PC mixture, total phospholipid 100 μg/ml, Q258G
  PDBu binding at 50% PS relative to the level at 100% PS: 85.7%
PKCθC1B Q258G; Q258G vs wild-type PKCθC1B (Kd for PDBu, Ki for DOG/SAG)
  reduction in binding affinity compared with the wild-type: 1720 fold
PKCθC1B Q258G; read-out: PDBu Kd, PKCθ C1B Q258G, mean ± S.E.M.
  Kd: 670 ± 150 nM
PKCδC1B W252G
  reduction in affinity for PDBu compared with the wild-type: 31 fold

— PMC6988732 (The Biochemical journal, 2013)
